Molecules are shown by their SMILES. Active and inactive are the calls of the source. No cut-off for these calls is given here.

Assay type in all cases: cell-based
The target in assay [1] is T1, 3-hydroxy-3-methylglutaryl-coenzyme A reductase (Homo sapiens) (UniProt P04035).
T1 sequence (whole entry): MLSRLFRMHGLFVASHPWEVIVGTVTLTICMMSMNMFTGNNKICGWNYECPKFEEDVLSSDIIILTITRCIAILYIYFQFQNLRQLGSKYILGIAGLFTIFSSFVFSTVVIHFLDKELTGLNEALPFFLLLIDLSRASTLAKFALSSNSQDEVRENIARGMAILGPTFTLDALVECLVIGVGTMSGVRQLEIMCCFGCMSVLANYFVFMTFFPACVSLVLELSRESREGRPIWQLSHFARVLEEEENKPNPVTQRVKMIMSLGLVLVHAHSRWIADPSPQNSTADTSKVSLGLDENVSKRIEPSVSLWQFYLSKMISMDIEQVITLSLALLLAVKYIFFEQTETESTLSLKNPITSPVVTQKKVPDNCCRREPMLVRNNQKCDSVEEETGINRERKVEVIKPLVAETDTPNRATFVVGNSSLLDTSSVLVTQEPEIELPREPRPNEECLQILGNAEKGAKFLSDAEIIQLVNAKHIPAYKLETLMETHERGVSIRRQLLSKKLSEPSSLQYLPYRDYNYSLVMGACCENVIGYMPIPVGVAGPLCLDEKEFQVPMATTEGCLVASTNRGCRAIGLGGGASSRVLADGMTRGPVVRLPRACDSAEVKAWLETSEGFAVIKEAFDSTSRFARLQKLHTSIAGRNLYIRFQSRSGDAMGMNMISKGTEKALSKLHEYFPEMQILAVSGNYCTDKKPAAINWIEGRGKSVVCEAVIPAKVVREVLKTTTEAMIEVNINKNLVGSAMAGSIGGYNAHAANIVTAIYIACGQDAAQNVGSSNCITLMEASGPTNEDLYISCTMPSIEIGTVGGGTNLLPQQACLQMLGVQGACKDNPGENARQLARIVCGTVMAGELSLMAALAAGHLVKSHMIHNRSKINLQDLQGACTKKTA
Kind of assay: Induction of human HMGCR-dCat-ELuc degradation expressed in HEK293 cells assessed as reduction in luciferase activity after 8 hrs by luciferase reporter assay. Put shortly:
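Stable HMGCR-dCat-ELuc HEK293 clone (G418 0.4 mg/mL selection) treated for 8 h, then assayed for luciferase activity. In some runs, cells were co-treated with the SQS inhibitor TAK-475 at 10 µM. Mean and SD from biological replicates (n = 4 or 8).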
For orientation: In a reporter assay the amount or activity of a reporter protein is the signal.

Assay [2] deals with T1, 3-hydroxy-3-methylglutaryl-coenzyme A reductase (Homo sapiens). The assay is described as follows: (§1) Induction of human HMGCR-dCat-ELuc degradation expressed in HEK293 cells assessed as reduction in luciferase activity after 4 hrs by luciferase reporter assay. Put shortly: (§2)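 HEK293 clone stably expressing HMGCR-dCat-ELuc, kept under 0.4 mg/mL G418 and picked from limiting-dilution clones. Cells exposed to compound for 4 h, then luciferase activity read as a measure of reporter protein level. Compounds came from 10 mM DMSO stocks (ethanol stock for 25HC). SD of triplicate experiments.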

The target of assay [3] is T2, Sterol regulatory element-binding protein 1 (Homo sapiens) (UniProt P36956).
T2 sequence (whole entry): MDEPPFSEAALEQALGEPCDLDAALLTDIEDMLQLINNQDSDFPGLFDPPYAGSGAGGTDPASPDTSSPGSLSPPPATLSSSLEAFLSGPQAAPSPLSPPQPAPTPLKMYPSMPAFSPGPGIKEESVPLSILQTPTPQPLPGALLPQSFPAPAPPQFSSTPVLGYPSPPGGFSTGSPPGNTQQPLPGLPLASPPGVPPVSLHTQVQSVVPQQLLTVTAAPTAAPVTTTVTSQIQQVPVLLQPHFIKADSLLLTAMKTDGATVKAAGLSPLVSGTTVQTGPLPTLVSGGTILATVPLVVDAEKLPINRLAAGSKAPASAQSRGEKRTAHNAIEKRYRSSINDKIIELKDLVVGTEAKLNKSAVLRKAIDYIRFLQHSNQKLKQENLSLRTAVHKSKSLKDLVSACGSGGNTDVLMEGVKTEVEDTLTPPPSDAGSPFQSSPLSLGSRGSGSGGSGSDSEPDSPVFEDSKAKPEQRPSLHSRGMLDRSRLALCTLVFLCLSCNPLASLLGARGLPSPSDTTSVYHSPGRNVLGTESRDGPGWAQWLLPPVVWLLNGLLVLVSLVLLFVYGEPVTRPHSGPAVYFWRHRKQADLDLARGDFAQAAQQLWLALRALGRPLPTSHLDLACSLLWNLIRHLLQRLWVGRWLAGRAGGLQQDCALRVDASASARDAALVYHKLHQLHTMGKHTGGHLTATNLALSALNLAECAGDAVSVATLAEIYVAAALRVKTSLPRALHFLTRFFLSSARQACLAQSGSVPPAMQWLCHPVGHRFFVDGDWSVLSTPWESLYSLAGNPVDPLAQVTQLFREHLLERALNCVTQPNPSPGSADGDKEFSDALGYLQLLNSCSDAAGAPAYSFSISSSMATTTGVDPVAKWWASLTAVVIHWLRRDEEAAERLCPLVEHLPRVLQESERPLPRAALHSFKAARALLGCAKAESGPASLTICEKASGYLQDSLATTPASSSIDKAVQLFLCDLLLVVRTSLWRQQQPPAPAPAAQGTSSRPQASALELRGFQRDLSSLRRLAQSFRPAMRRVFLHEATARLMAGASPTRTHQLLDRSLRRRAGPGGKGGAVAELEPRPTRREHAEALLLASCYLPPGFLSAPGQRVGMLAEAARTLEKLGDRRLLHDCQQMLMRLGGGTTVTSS
Kind of assay: Inhibition of SREBP (unknown origin) expressed in HEK293 cells assessed as reduction in LDLr promotor activity after 24 hrs by luciferase reporter assay. Put shortly: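 HEK293 cells transiently co-transfected with pGL4-LDLr-luciferase and pCMV-beta-galactosidase. After 24 h the medium was changed to DMEM with 10% LPDS, compounds were added, and culture continued for 24 h. Luciferase was read and normalized to beta-galactosidase activity. Mean ± SD, n = 3.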

Assay [4] concerns the target T3, 3-hydroxy-3-methylglutaryl-coenzyme A reductase (Homo sapiens, UniProt P04035).
T3 sequence (P04035 whole entry): T1 sequence (whole entry)
The description is as §1. The essentials: as §2

In assay [5] the target is T1, 3-hydroxy-3-methylglutaryl-coenzyme A reductase (Homo sapiens). The assay is described as follows: Induction of human HMGCR-dCat-ELuc degradation expressed in HEK293 cells assessed as reduction in luciferase activity at 10 uM measured at <4 hrs by luciferase reporter assay. The essentials: (§3)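 Time-course degradation assay in the stable HMGCR-dCat-ELuc HEK293 line. Compound at 10 µM, alone or together with the VCP inhibitor CB5083 at 10 µM, for the indicated times. Reporter level read by luciferase activity.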

Assay [6] shares this target. Kind of assay: Induction of human HMGCR-dCat-ELuc degradation expressed in HEK293 cells assessed as reduction in luciferase activity at 10 uM measured at <4 hrs in presence of VCP inhibitor CB5083 by luciferase reporter assay. The essentials: as §3
Assay [7] shares this target. Kind of assay: Induction of human HMGCR-dCat-ELuc degradation expressed in HEK293 cells assessed as reduction in luciferase activity measured after 8 hrs by luciferase reporter assay. The essentials: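 Stable HEK293 clone expressing HMGCR-dCat-ELuc, selected with 0.4 mg/mL G418 and isolated by limiting dilution. Cells were given graded compound concentrations without TAK-475 for 8 h. HMGCR-dCat-ELuc level was read as luciferase activity. Data are mean and SD.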

Assay [8] has the same target. The assay is described as follows: Induction of human HMGCR-dCat-ELuc degradation expressed in HEK293 cells assessed as reduction in luciferase activity measured after 8 hrs in presence of SQS inhibitor TAK-475 by luciferase reporter assay. Put shortly:
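Stable HEK293 HMGCR-dCat-ELuc clone (G418-selected, single clone) was given graded compound concentrations together with 10 µM TAK-475 (SQS inhibitor) for 8 h. The read-out was luciferase activity. Data are mean and SD of biological replicates, n = 4.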

Regarding `COc1cccc([C@H]2O[C@H](CC(=O)N3CCC(CC(=O)O)CC3)C(=O)N(CC(C)(C)COC(C)=O)c3ccc(Cl)cc32)c1OC`, in assay [1], the result was inactive.
Consider `C[C@H](CCC(O)C(C)(C)O)[C@H]1CC[C@@]2(C)C3=C(CC[C@]12C)[C@@]1(C)CC[C@H](O)C(C)(C)[C@@H]1CC3` (stereo partly drawn), for which the result in assay [2] was Active. Further, in assay [3], the inhibition entry was “Active”.
In the case of `C[C@H](CCC1OC1(C)C)[C@H]1CC[C@@]2(C)C3=C(CC[C@]12C)[C@@]1(C)CC[C@H](O)C(C)(C)[C@@H]1CC3` (stereo partly drawn), the result in assay [2] was Active. Moreover, the inhibition result in assay [3] was “Active”.
In the case of `CC(C)CCC[C@@H](C)[C@H]1CC[C@H]2[C@@H]3C[C@@H](O)[C@@]4(O)C[C@@H](O)CC[C@]4(C)[C@H]3CC[C@]12C`, the outcome in assay [2] was Active. Also, the inhibition result in assay [3] is “inactive”.
By EC50 is commonly meant the concentration needed to bring the measured effect to its halfway point. On to `CC(C)OP(=O)(OC(C)C)C(Cc1cc(C(C)(C)C)c(O)c(C(C)(C)C)c1)P(=O)(OC(C)C)OC(C)C` [APOMINE], for which the Activity entry in assay [2] is “Dose-dependent effect”. Moreover, the EC50 in assay [4] amounted to 470 nM. Moreover, the inhibition result in assay [3] is “inactive”. In assay [5], the outcome was Active. In addition, the outcome in assay [6] was inactive.
Regarding `CC(C)CCC[C@@H](C)[C@H]1CC[C@H]2[C@@H]3CC=C4C[C@@H](O)CC[C@]4(CO)[C@H]3CC[C@]12C`, the outcome in assay [2] was inactive. In assay [3], the inhibition entry was “inactive”.
For the molecule `CC(=O)N1CCN(c2ccc(OCC3COC(Cn4ccnc4)(c4ccc(Cl)cc4Cl)O3)cc2)CC1` (stereo not drawn), in assay [7], the Activity entry was “Dose-dependent effect”. The result in assay [8] was inactive.
In the case of `C[C@H](CCCC(C)(C)O)[C@H]1CC[C@@]2(C)C3=C(CC[C@]12C)[C@@]1(C)CC[C@H](O)C(C)(C)[C@@H]1CC3`, the result in assay [2] was Active. Moreover, the inhibition entry in assay [3] is “Active”.
With `CC(C)CCC[C@@H](C)[C@H]1CC[C@H]2[C@@H]3CC=C4C(C)(C)[C@@H](O)CC[C@]4(C)[C@H]3CC[C@]12C`, in assay [2], the result was inactive. For the same molecule, the inhibition result in assay [3] is “inactive”.
Consider `C[C@H](CCCC(C)(C)O)[C@H]1CC[C@H]2[C@@H]3CCC4=CC(=O)CC[C@]4(C)[C@H]3CC[C@]12C`, for which the outcome in assay [2] was inactive. Besides, the inhibition entry in assay [3] was “Active”.
For `C[C@H](CCCC(C)(C)O)[C@H]1CC[C@H]2[C@@H]3C[C@@H](O)[C@@]4(O)C[C@@H](O)CC[C@]4(C)[C@H]3CC[C@]12C`, the result in assay [2] was Active. The inhibition result in assay [3] was “inactive”.
Taken in the same sequence, the figures for `C[C@H](CCCO)[C@H]1CC[C@@]2(C)C3=C(CC[C@]12C)[C@@]1(C)CC[C@H](O)C(C)(C)[C@@H]1CC3` were “Active” and “inactive”.
Turning to `C[C@H](CCCC(C)(C)O)[C@H]1CC[C@H]2[C@@H]3CC=C4C[C@@H](O)CC[C@]4(C)[C@H]3CC[C@]12C`, the Activity result in assay [2] is “Dose-dependent effect”. For the same molecule, in assay [4], the EC50 was 630 nM. Besides, in assay [3], the inhibition entry is “Active”.
As for `CC(C)CCC[C@@H](C)[C@H]1CC[C@@]2(C)C3=C(C(=O)C[C@]12C)[C@@]1(C)CC[C@H](O)C(C)(C)[C@@H]1CC3=O`, in assay [2], the result was Active. Further, in assay [3], the inhibition result was “inactive”.
For the molecule `CC(C)CCC[C@@H](C)[C@H]1CC[C@@]2(C)C3=C(CC[C@]12C)[C@@]1(C)CC[C@H](O)C(C)(C)[C@@H]1CC3`, the result in assay [2] was inactive. Besides, in assay [3], the inhibition result is “inactive”.

The values above are taken from ChEMBL document CHEMBL4616603, “Luciferase-based HMG-CoA reductase degradation assay for activity and selectivity profiling of oxy(lano)sterols” (Bioorg Med Chem, 2020).
